The list is not random: actives were taken first. Their share in the collection is about 4.3%.
PREPL inhibitor = human PREPL enzyme inhibition; AID 2751; 0.68% of 320,000 active; inhibition, % at 5.96 µM; Q4J6C6; recombinant PREPL, fluorescence polarization activity-based probe; in the data active means inhibition above about 43%
Rin1 Abl inh = human Rin1-Abl interaction inhibition; P00519+Q13671; TR-FRET Rin1/Abl binding, biochemical; inhibition, % at 7.35 µM; 0.4% of 360,000 active; AID 588664; in the data active means inhibition above about 5%, passing the limit was not always enough
UBC13 inh = human UBC13 polyubiquitination inhibition; UBC13 polyubiquitin chain formation, TR-FRET; inhibition, % at 20 µM; 0.47% of 330,000 active; in the data active means inhibition above about 45%, passing the limit was not always enough
SUMO HTRF inh = SUMOylation inhibition; 0.36% of 290,000 active; inhibition, % at 35 µM; HTRF SUMOylation assay, SAE1/SAE2 + UBC9, in vitro; P63279; in the data active means inhibition above about 50%, passing the limit was not always enough
RBBP9 inhibitor = human RBBP9 hydrolase inhibition. O75884. recombinant RBBP9, FP-Rh probe fluorescence polarization. inhibition, % at 7.94 µM. 0.2% of 220,000 active. AID 1515;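 active means inhibition above the campaign mean of all tested compounds plus 3 SD, cut at about 14% in these data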
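System: RBBP9 protein / Quantity: 2.5 µM RBBP9 dispensing solution, before mixing / Also added: Serine-hydrolase probe FP-Rh, 375 nM pre-mixing / Dosing: 7.94 µM single dose, 0.794% DMSO / Timing: enzyme-compound preincubation 30 min, then probe labeling 45 min, 25 °C / Signal: FP readout at 525/598 nm / Controls: DMSO-treated enzyme wells and wells lacking RBBP9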
ALR H2O2 inh = human ALR oxidase inhibition via reduced H2O2. 3.8% of 290,000 active. P55789. purified ALR, DTT oxidation, H2O2 HRP-luminol luminescence. inhibition, % (test concentration not listed);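 active means mean replicate inhibition above about 79%, with every replicate also reaching it, limit read from the data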
Each line names hits and unclear results; the compound was inactive in the other large screens.

CC(C)(CNC(=O)c1ccc(S(=O)(=O)Nc2ccc(Cl)cc2)cc1)N1CCOCC1	none (no result: SUMO HTRF inh, RBBP9 inhibitor, ALR H2O2 inh)
C=CCSc1nnc(NC(=O)c2cccc(S(=O)(=O)N(C)c3ccccc3)c2)s1	none
Cc1oc(-c2ccc(Cl)cc2)nc1CS(=O)CC(=O)NC(C)c1ccccc1 (centres undefined)	ALR H2O2 inh 98 (no result: RBBP9 inhibitor)
C=CCn1c(-c2cccc(OC)c2)n[nH]c1=S	ALR H2O2 inh 96.0
COc1ccc(OC)c(-c2nc(C(=O)NC3CCN(Cc4ccccc4)CC3)cc3c2[nH]c2ccccc23)c1	none (no result: RBBP9 inhibitor)
CC1(c2ccc3ccccc3c2)NC(=O)N(CC(=O)NCC(C)(C)N2CCOCC2)C1=O (centres undefined)	none (no result: SUMO HTRF inh, RBBP9 inhibitor, ALR H2O2 inh)
CCN(CCNC(=O)C1CC(=O)N(CCc2ccccc2)C1)c1ccccc1 (centres undefined)	ALR H2O2 inh 99
CCNc1nc(NCC)nc(N/N=C/c2ccc(N(C)C)cc2)n1	ALR H2O2 inh 99
CC(=O)N1CCN(C(=S)c2ccc(N(C)C)cc2)CC1	ALR H2O2 inh 98
O=C(COc1ccc(F)cc1Br)NCCCN1CCCC1=O	none (no result: SUMO HTRF inh, RBBP9 inhibitor)
CCOc1ccc(C2CC(c3ccccc3)Nc3nc(N)nn32)cc1 (centres undefined)	none
CN(C)c1ccc(C2CC(=O)NC3=C2C(=O)CC(C)(C)C3)cc1 (centres undefined)	ALR H2O2 inh inconclusive
C/C(=N\NC(=O)c1cc2ccccc2cc1O)c1cc2ccccc2o1	SUMO HTRF inh 55.7 (no result: ALR H2O2 inh)
CCOC(=O)c1ccc(Nc2nc(N)c3cc(OC)c(OC)cc3n2)cc1	none (no result: RBBP9 inhibitor)
O=C(COc1ccc(S(=O)(=O)N2CCOCC2)cc1)NCc1ccccn1	none (no result: RBBP9 inhibitor)
CCN(CC)c1ccc2c(C)cc(=O)oc2c1	ALR H2O2 inh 99 (no result: SUMO HTRF inh, RBBP9 inhibitor)
Cc1cccc(C)c1Nc1c(-c2ccc(N3CCOCC3)cc2)nc2cnccn12	ALR H2O2 inh 99
O=c1c2ccccc2cnn1Cc1n[nH]c(=S)n1C1CC2CCC1C2 (centres undefined)	ALR H2O2 inh 86
CCC[C@@H](CN[C@@H](CNC)C(C)C)NCCCCc1ccccc1	none (no result: RBBP9 inhibitor, ALR H2O2 inh)
Cc1cnc(C(=O)OCC(=O)Nc2oc(-c3ccccc3)c(-c3ccccc3)c2C#N)cn1	ALR H2O2 inh 97
CN1c2ccc([N+](=O)[O-])cc2N(C)C1(C)c1ccccc1 (centres undefined)	ALR H2O2 inh 99.2 (no result: PREPL inhibitor, RBBP9 inhibitor)
COc1ccc(C[C@@H]2CN3C(=NC[C@@H]3C)N2C[C@H](C)NC(=O)c2ccc(C)c(Br)c2)cc1	none
O=C(CNc1cc([N+](=O)[O-])ccc1NCCO)Nc1cccc(S(=O)(=O)N2CCCCC2)c1	ALR H2O2 inh 97 (no result: SUMO HTRF inh, RBBP9 inhibitor)
CCOC(=O)c1c(C#N)c(SCC(=O)Nc2ccc(OC)cc2)nc2c1CN(CC)CC2	ALR H2O2 inh 99.3
CCc1ccc2[nH]c(=O)c(C3C(C#N)=C(N)Oc4c3ccc3cccnc43)cc2c1 (centres undefined)	Rin1 Abl inh 10.0
CC(=O)/C(=N\Nc1ccccc1)Sc1nncn1C	ALR H2O2 inh 97.6
CCN(CC)CCNS(=O)(=O)c1ccc2c3c(cccc13)C(=O)N2	SUMO HTRF inh 58 (no result: RBBP9 inhibitor)
O=C(CSC1=NCCS1)Nc1nc2c(s1)CCCC2	ALR H2O2 inh 99
Cc1ccc(/C=C2/C(=N)N3N=C(CC(=O)N4CCCC4)SC3=NC2=O)o1	none (no result: RBBP9 inhibitor)
CC(=O)NC(c1ccc(Cl)cc1)c1c(O)ccc2ccc(O)cc12 (centres undefined)	ALR H2O2 inh 96
O=C(COc1ccc(-n2cnnn2)cc1)Nc1ccc(F)c(F)c1	none (no result: SUMO HTRF inh, RBBP9 inhibitor)
N#Cc1cc2c(nc1SCC(=O)Nc1sc3c(c1C#N)CCC3)CCC2	none
CN(C)c1ccc(/C=C(\NC(=O)c2ccccc2)C(=O)NCCCn2ccnc2)cc1	ALR H2O2 inh 99.0 (no result: RBBP9 inhibitor)
CC(=O)Nc1c(O)nc(SCC(=O)Nc2sc3c(c2C#N)CCCCCC3)[nH]c1=O	ALR H2O2 inh 98
CN(C)S(=O)(=O)c1cccc(NC(=O)CSc2ncnc3ccccc23)c1	UBC13 inh inconclusive, ALR H2O2 inh 99.0
CCC(=O)Nc1cc(NC(=O)CSc2nnc(C(C)C)n2CC)ccc1C	none
Cc1nn(-c2ccc(Cl)nn2)c(=O)c2ccccc12	none
Cc1ncsc1CCC(=O)N1CCCC(Nc2ccc(F)c(F)c2)C1 (centres undefined)	none (no result: RBBP9 inhibitor)
COc1ccc(/C=N/Nc2ccccn2)c(OC)c1OC	ALR H2O2 inh 99
COc1cc(-c2cnc3c(NC=O)cc(-c4ccccc4Cl)cn23)cc(OC)c1OC	none (no result: PREPL inhibitor, UBC13 inh, SUMO HTRF inh, RBBP9 inhibitor, ALR H2O2 inh)
COc1cc(-c2nc3cnccn3c2Nc2c(C)cccc2C)ccc1O	ALR H2O2 inh 98
COC(=O)c1ccc(CSC2=NCCS2)cc1	ALR H2O2 inh inconclusive
O=C(NNc1c2ccccc2nc2ccccc12)c1cccc(O)c1	ALR H2O2 inh 99
Cc1cccc(CN2[C@H](COCc3ccccc3)C=CS2(=O)=O)c1	none (no result: PREPL inhibitor, UBC13 inh, SUMO HTRF inh, RBBP9 inhibitor, ALR H2O2 inh)
CC1=C/C(=N\Nc2ccccc2[N+](=O)[O-])CC(C)(C)C1	ALR H2O2 inh 98
COc1ccc(N2CCN(C(=O)NC3CC(=O)N(c4ccc(OC)cc4)C3)CC2)cc1 (centres undefined)	none
Cc1ccsc1-c1nc(CSCC(=O)N2CCN(c3ccccc3)CC2)c(C)o1	ALR H2O2 inh 89
COc1ccc(S(=O)(=O)N2CCC(C(=O)NCc3ccncc3)CC2)cc1C	none (no result: RBBP9 inhibitor)
O=C(NCC1CC1)c1ccc(Nc2nc3ccc(Br)cc3[nH]2)cc1	ALR H2O2 inh 98
CCn1c(S(=O)(=O)O)nc2ccccc21	none
CCN(CCCNC(=O)C1CCN(S(=O)(=O)c2cnc[nH]2)CC1)c1cccc(C)c1	ALR H2O2 inh 99
O=C(/C=C/c1ccc(O)c(O)c1)OC(Cc1ccc(O)c(O)c1)C(=O)O (centres undefined)	ALR H2O2 inh 99 (no result: RBBP9 inhibitor)
CCCCC(=O)Nc1c2c(nn1-c1ccc(C)cc1)CS(=O)(=O)C2	none (no result: RBBP9 inhibitor)
CCn1c(Cc2ccccc2)nnc1SCC(=O)Nc1ccc(N)cc1	ALR H2O2 inh 87
O=C1OC(/C(=C\Nc2ccc(F)cc2F)[N+](=O)[O-])c2ccccc21 (centres undefined)	ALR H2O2 inh 97.1
Cc1ccccc1-n1nc(-c2cccnc2)cc1C(=O)NN	none (no result: ALR H2O2 inh)
O=c1sc(Nc2ccccc2)nc2ccccc12	none
CCCC(=O)Nc1ccc(-c2csc(N/N=C\c3ccncc3)n2)cc1	ALR H2O2 inh 98
O=C(O)COc1ccc(-c2nc(-c3ccccc3)c(-c3ccccc3)[nH]2)cc1	ALR H2O2 inh 99.0 (no result: RBBP9 inhibitor)
CCN(c1ccc(NC(=O)CSCc2c(C)noc2C)cc1)C(C)C	ALR H2O2 inh 99 (no result: SUMO HTRF inh, RBBP9 inhibitor)
COc1ccccc1C(=O)NCCC(=O)NCCCSc1ccccc1	none (no result: SUMO HTRF inh, RBBP9 inhibitor, ALR H2O2 inh)
CC1(C(=O)NS(=O)(=O)c2cccc(Cl)c2)CCN1C(=O)C1(c2ccc(Cl)cc2)CCC1 (centres undefined)	none (no result: PREPL inhibitor, UBC13 inh, SUMO HTRF inh, RBBP9 inhibitor, ALR H2O2 inh)
Cn1ccnc1SCC(=O)Nc1ccc(Oc2ccccc2)cc1	ALR H2O2 inh 99
O=[N+]([O-])c1ccccc1/C=N\Nc1nccs1	none (no result: RBBP9 inhibitor)

Bioassay records from PubChem BioAssay.
